In ChEMBL document CHEMBL1125843, “Electron-deficient isoalloxazines: model systems for disulfide prodrug formation” (J Med Chem, 1991):

Key:
Type in all cases: ADME
[1] = General acid and general base rate constant (10e4kA-) required for the formation of m-nitrothiophenol disulfide.
Method in brief: (§1)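 Isoalloxazine-catalyzed oxidation of m-nitrothiophenol to its disulfide was quantified by HPLC in phosphate buffer (0.08-0.4 M, pH 7-9) with ionic strength held at 0.4 M (KCl). Isoalloxazine stocks in dry methanol/dichloromethane were diluted into aqueous-methanolic reactions. At fixed pH, k_obs/[mNTP] was plotted against buffer base fraction. The slopes were then plotted against [AH]/[A−] to give k_AH (slope) and k_A− (intercept). Values are the mean of two determinations.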

[2] = […] rate constant (10e7kAH) required for the formation of m-nitrothiophenol disulfide.; method in brief: as §1
[3] = Spontaneous rate constant (10e6 ko) required for the formation of m-nitrothiophenol disulfide.; method in brief: as §1

O=c1nc2n(-c3ccccc3)c3ccccc3nc-2c(=O)n1CCCCCCCCS
kA- [1]: 0.1 M⁻¹ s⁻¹
kAH [2]: 6.8 M⁻¹ s⁻¹
k'o [3]: 3 M⁻¹ s⁻¹

Cn1c2nc(=O)n(CCCCCCCCS)c(=O)c-2nc2ccc(C#N)cc21
kA- [1]: 2.3 M⁻¹ s⁻¹
kAH [2]: 131.7 M⁻¹ s⁻¹
k'o [3]: 4.6 M⁻¹ s⁻¹
